From PubChem BioAssay
KCNQ1 act – potentiators or activators of KCNQ1 channel, primary screen, cell-based, thallium flux, high-throughput; actives 0.35% (n = 310,000); B-score at 10 µM; CHO-K1 KCNQ1, thallium flux FluxOR fluorescence; hits give high values;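 active = fluorescence ratio B-score, a plate-corrected score, at least three library SD, with initial intensity B-score within 5 SD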
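System: CHO-K1 cells stably expressing KCNQ1 / Medium: assay buffer for compound exposure, DMSO matched across wells / Reagent: thallium- and potassium-containing depolarizing buffer / Compound: one concentration, matched DMSO / Incubation: 20 min compound pretreatment at room temperature / Measured by: kinetic FluxOR fluorescence, 10 s baseline plus 110 s post-stimulus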
KCNQ1 block – inhibitors of human KCNQ1 channel, primary screen, cell-based, thallium flux, high-throughput; AID 2642, 2010; B-score at 10 µM; actives 1.3% (n = 310,000); CHO-K1 KCNQ1, FluxOR thallium flux fluorescence; hits give high values; Potassium voltage-gated channel subfamily KQT member 1 (Homo sapiens), P51787;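 active = compounds whose thallium flux B-score, printed positive for inhibition, exceeds three library SD while starting fluorescence stays within three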;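 also: channel opened by potassium depolarization with thallium stimulus after 20 min compound exposure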
KCNK3 block – human KCNK3 channel inhibitors, primary screen, CHO cells, FluxOR thallium flux, B-score. Potassium channel subfamily K member 3 (Homo sapiens), O14649. FluxOR fluorescence; hits give low values. B-score at 10 µM. actives 0.84% (n = 340,000);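 active = B-score under library mean minus 4 SD, starting fluorescence ratio at most library mean plus 5 SD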;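 also: more negative B-score means stronger inhibition of thallium flux through KCNK3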
KCC2 mod – KCC2 cotransporter modulators, thallium flux, primary screen, cell-based, HEK293 KCC2, FluoZin-2 fluorescence, MLSMR; Solute carrier family 12 member 5 (Homo sapiens), Q9H2X9; KCC2 cells, thallium flux FluoZin-2 fluorescence; B-score of Tl+ flux slope (higher = more flux/activation; lower = inhibition) at 10 µM; actives 2.2% (n = 190,000); AID 1456, 2008;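 active = thallium flux slope and its plate-corrected score both differing from the plate sample mean at a set confidence after two filtering rounds, in either direction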;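 also: slope of fluorescence scaled to starting intensity during 10 to 20 s after thallium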
KCNK9 block – KCNK9 potassium channel inhibitors, primary screen, HEK293 cells, thallium flux | FluxOR thallium flux fluorescence; hits give low values | B-score at 10 µM | actives 1.2% (n = 310,000) | AID 488922, 2010;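 active = ratio B-score over 3 SD below the library mean, with starting fluorescence within 5 SD of its mean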;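 also: negative B-score means less thallium flux so channel inhibition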
hERG rescue – hERG rescue from dofetilide block, primary screen, cell-based, CHO-hERG, FluxOR thallium flux, dofetilide IC70. actives 0.51% (n = 310,000). AID 1511, 2009. dofetilide IC70 present. activation (rescue from dofetilide block), less the hit threshold, % at 10 µM. Voltage-gated inwardly rectifying potassium channel KCNH2 (Homo sapiens), Q12809;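 active = activation above the mean of controls blocked by dofetilide plus 5 SD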;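 also: thallium influx through hERG after potassium depolarization seen as dye fluorescence rise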
An asterisk follows results filed as active. Sampled rows, rich in hits. Any-hit rate of the full collection: about 4.1%.

How did NC(C(=O)O)C1ON=C(Cl)C1O (centres undefined) do in these assays?
KCNK3 block: inactive

How did Cc1ccc(C)c(-n2c(-c3ccc(Br)cc3)csc2=NC(=O)c2ccccc2F)c1 do in these assays?
KCNQ1 act: inactive; KCNQ1 block: inactive; KCNK3 block: inactive; KCC2 mod: -0.35; KCNK9 block: -7.7*; hERG rescue: -5

Results for O=C(Cc1ccccc1)c1ccc(N2CCOCC2)cc1 ?
KCNK3 block: inactive

How did CC(C)Oc1cccc(C(=O)N2CCCC2)c1 do in these assays?
KCNQ1 act: inactive; KCNQ1 block: inactive; KCNK3 block: inactive; KCC2 mod: 1.7; KCNK9 block: inactive; hERG rescue: 19*

Results for N/C(CSc1nc(-c2ccccc2)c(-c2ccccc2)o1)=N\O ?
KCNQ1 act: inactive; KCNQ1 block: 8*; KCNK3 block: inactive; KCNK9 block: -7.2*; hERG rescue: -12

How did CC(C)n1c(O)c(N=Nc2ccc(Cl)nn2)c2ccccc21 do in these assays?
KCNQ1 act: inactive; KCNQ1 block: inactive; KCNK3 block: inactive; KCC2 mod: 11*; KCNK9 block: inactive; hERG rescue: -7

What do the screens show for `Cn1nc(C(=O)OCC(=O)NC2CCS(=O)(=O)C2)c2ccccc2c1=O` (centres undefined)?
KCNQ1 act: inactive; KCNQ1 block: inactive; KCNK3 block: inactive; KCC2 mod: 0.52; KCNK9 block: inactive; hERG rescue: -10

What do the screens show for `COc1ccc(N(CC(=O)N2CCN(Cc3ccccc3)CC2)S(C)(=O)=O)cc1OC`?
KCNQ1 act: inactive; KCNQ1 block: inactive; KCNK3 block: inactive; KCNK9 block: inactive; hERG rescue: 9.3*

What do the screens show for `CCc1ccc2c(c1)c(N=NC1=NC(=O)CS1)c(O)n2CC`?
KCNQ1 act: 16*; KCNQ1 block: inactive; KCNK3 block: inactive; KCNK9 block: inactive; hERG rescue: 7.7*

What do the screens show for `CSc1nc2ccccc2n1CC(=O)Nc1cc(C(F)(F)F)ccc1N1CCOCC1`?
KCNQ1 act: inactive; KCNQ1 block: inactive; KCNK3 block: inactive; KCC2 mod: -0.67; KCNK9 block: -7.8*; hERG rescue: -9

What do the screens show for `CCN1C(=O)/C(=C\c2ccncc2)SC1=S`?
KCNQ1 act: inactive; KCNQ1 block: inactive; KCNK3 block: inactive; KCC2 mod: -0.83; KCNK9 block: inactive; hERG rescue: -3

Results for COc1ccccc1-c1noc(CCC(=O)NC2CCCCC2)n1 ?
KCNQ1 act: inactive; KCNQ1 block: inactive; KCNK3 block: inactive; KCNK9 block: inactive; hERG rescue: -10

What do the screens show for `COC(=O)c1cccc(Nc2nc(-c3cccnc3)nc3ccccc23)c1`?
KCNQ1 act: inactive; KCNQ1 block: inactive; KCNK3 block: inactive; KCC2 mod: -0.87; KCNK9 block: inactive; hERG rescue: -6

Results for CC(C)(C)C(CCl)C(=O)NN=C(c1ccccc1)c1ccccc1 (centres undefined) ?
KCNK3 block: inactive

How did O=C(Nc1cccc2c1[nH]c1ccccc12)C(F)(F)F do in these assays?
KCNQ1 act: inactive; KCNQ1 block: 6*; KCNK3 block: inactive; KCC2 mod: 0.37; KCNK9 block: inactive; hERG rescue: -3

Results for COCCNc1nnc(SCC(=O)c2c[nH]c3ccccc23)s1 ?
KCNQ1 act: inactive; KCNQ1 block: inactive; KCNK3 block: inactive; KCC2 mod: 0.045; KCNK9 block: inactive; hERG rescue: -1

Results for CC(C)Oc1ccc(CNC(=O)Cn2c(=O)oc3ccccc32)cc1 ?
KCNQ1 act: inactive; KCNQ1 block: inactive; KCNK3 block: inactive; KCC2 mod: -0.097; KCNK9 block: inactive; hERG rescue: 1
